Bioassay records as filed in PubChem.
Shown are actives, neighbours in structure and some others; about 2.4% of the full set was active somewhere.
MC4R ag barr: agonists of human melanocortin 4 receptor (MC4R) beta-arrestin | P32245 | U2OS MC4R beta-arrestin complementation, luminescence; percent of melanotan II response, DMSO zero | activation, % at 8.9 µM | 360,000 compounds, 0.98% hits | AID 540308;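 active = activation above a per-plate cutoff, the mean activation of sample wells on that plate plus 3 SD, cut at about 8% in these data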
Target sequence (P32245 whole entry, looked up): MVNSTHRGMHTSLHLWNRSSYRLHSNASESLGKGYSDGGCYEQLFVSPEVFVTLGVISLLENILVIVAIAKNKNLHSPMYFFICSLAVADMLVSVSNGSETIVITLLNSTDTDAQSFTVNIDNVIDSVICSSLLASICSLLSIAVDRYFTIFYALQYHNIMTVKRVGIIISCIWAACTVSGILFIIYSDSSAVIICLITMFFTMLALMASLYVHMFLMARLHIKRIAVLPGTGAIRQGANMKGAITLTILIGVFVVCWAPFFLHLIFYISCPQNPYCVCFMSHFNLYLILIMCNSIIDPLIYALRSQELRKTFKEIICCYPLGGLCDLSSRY
NTR1 agonist: NTR1 (human) agonism. NTR1-U2OS beta-arrestin-GFP spot imaging, agonist mode. activation, % at 20 µM. 330,000 compounds, 0.17% hits. AID 493036. P30989;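 active = activation at or above 40% of the spot to cytoplasm intensity ratio, with at least 20 cells analyzed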;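 also: 0% = DMSO without peptide and 100% = 100 nM NTR1 peptide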
TbMetRS inhib: blocks T. brucei methionyl-tRNA synthetase activity; purified T. brucei MetRS, ATP depletion, Kinase-Glo luminescence; inhibition, % at 11.9 µM; 360,000 compounds, 0.4% hits; AID 624268;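 active = inhibition above a per-plate cutoff of the control wells' mean inhibition plus 3 SD, cut at about 5.5% in these data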;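 also: 0% = DMSO wells median and 100% = median of wells with control inhibitor compound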
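technique = Kinase-Glo luminescence, ATP depletion format | system = purified MetRS (methionyl-tRNA synthetase) enzyme from Trypanosoma brucei | timing = 15 min preincubation, 2 h reaction, all 25 °C | evaluation = percent inhibition versus plate control medians | dosing = single dose, 11.9 µM final nominal, 0.9% final DMSO | also added = substrates ATP, L-methionine and bulk Escherichia coli tRNA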
TAG inh: triacylglycerol accumulation inhibition; inhibition, % at 12.5 µM; H9c2 cells, Nile Red lipid (TAG) fluorescence; cells loaded with 200 µM oleic acid; 230,000 compounds, 0.66% hits;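 active = pattern-corrected inhibition of lipid staining of at least 50% with the nuclear-stain viability signal not falling by more than 50%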;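 also: 0% = DMSO wells and 100% = triacsin C control wells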
aDG glyco up: increases alpha dystroglycan glycosylation; Pro5-aDG cells, alpha-DG glycosylation AlphaScreen (IIH6); 0% Pro5, 100% B10-LARGE cell signal; activation, % at 10 µM; 360,000 compounds, 0.22% hits;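 active = activation of at least 8% versus controls, or a plate z-score of at least 8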;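 also: Pro5 are CHO cells carrying HIG-tagged alpha-DG that lacks glycosylation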
MC4R antag cAMP: blocks human MC4R cAMP signaling; P32245; MC4R-expressing cells, MTII-stimulated cAMP, LANCE TR-FRET; inhibition, % at 6.5 µM; 360,000 compounds, 0.48% hits; AID 540295;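 active = inhibition above its plate's cutoff, the mean of tested wells on that plate plus 3 SD, cut at about 29% in these data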;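 also: 0% = Melanotan II alone and 100% = Melanotan II plus saturating MCL0020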
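Assay system: U2OS-MC4R stable cell line; Also added: Melanotan II; Technique: Eu-cAMP/anti-cAMP TR-FRET, emission 671 nm; Times: 30-min compound, 1-h challenge, 1-h detection, room temperature.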
The depositor's hits bear a star; . = no result shown; ! = repeats disagree.

SMILES	MC4R ag barr	NTR1 agonist	TbMetRS inhib	TAG inh	aDG glyco up	MC4R antag cAMP
O=C(C[C@H]1CC[C@@H](NS(=O)(=O)c2ccccc2)[C@@H](CO)O1)NCc1ccc(Cl)c(Cl)c1	.	.	-0.1	.	-0.2	.
O=C(Oc1ccc(-c2cnc3ccccc3n2)cc1)c1cc([N+](=O)[O-])ccc1Cl	-0.1	1.7	-0.4	.	-0.4	29.3*
CCSc1nsc(NC(=O)Nc2cccc(OC)c2)n1	3.9	15.7	0.3	.	0.4	12.1
CCCCC[C@H](C)N1C[C@@H](COCc2ccccc2)Oc2cc(N3CCC[C@@H]3COC)ccc2S1(=O)=O	.	.	-0.4	.	-0.3	.
C[C@H](O)[C@@H]1CN2CCc3c([nH]c4ccccc34)[C@@H]2C[C@@H]1N(C)C(=O)Nc1cccc2ccccc12	.	.	0.1	.	0.1	.
CCCCNC(=O)C(NC(=O)c1cnccn1)C(=O)c1ccccc1 (centres undefined)	.	.	-0.2	.	-0.2	.
CC(C)(C)c1ccc(Cn2c(=N)n(CC(O)c3ccco3)c3ccccc32)cc1 (centres undefined)	1.0	8.1	-0.1	107.1*	-0.7	-7.2
COCCOC(=O)c1[nH]c2c(c1C)C(=O)CC(c1ccco1)C2 (centres undefined)	-3.4	2.8	0.2	59.6*	-0.1	-26.2
COc1ccc(Cl)c(-c2cc(C(=O)NCc3ccc(C(F)(F)F)cc3)[nH]n2)c1	9.5*	.	-0.4	-74.3	0.5	-3.2
COc1cc(/C=C/C(=O)N2CCC=CC2=O)cc(OC)c1OC	-0.2	6.3	-1.2	61.5*	0.5	-15.7
C=CCOc1ccc(Br)cc1/C=C1/SC(=Nc2ccc(C(=O)O)cc2)NC1=O	-1.6	.	-0.1	-11.4	0.1	23.9
Cc1ccccc1OCC(O)CN1CCN(CC(O)COc2ccccc2C)CC1 (centres undefined)	-1.2	-0.6	0.2	-1.1	0.6	9.5
O=C(CSc1nnc(-c2ccc(Br)cc2)o1)Nc1cccc2ccccc12	9.1*	-0.3	-0.2	.	0.0	5.2
Nc1nc2c(ncn2[C@@H]2O[C@H](CNC(=O)[C@H](N)Cc3ccccc3)[C@@H](O)[C@H]2O)c(=O)[nH]1	.	.	0.0	.	-0.4	.
N=c1c(C(=O)NCc2ccccc2)cc2c(=O)n3ccccc3nc2n1Cc1ccco1	-2.2	16.2	0.4	11.0	-0.1	-53.9
COc1ccccc1NC(=O)NCc1nc(-c2ccc(C(F)(F)F)cc2)no1	8.5*	5.4	-0.3	-31.1	0.1	9.7
CCCCOc1ccc(S(=O)(=O)NNC(=O)c2cc3ccccc3o2)cc1	4.9	3.7	1.1	.	0.0	-2.1
COc1cc(-c2cnc3c(NC=O)cc(-c4ccsc4)cn23)cc(OC)c1OC	2.8	.	0.1	38.6	-0.4	-54.0
CC(=O)Nc1cc(-c2cccc(F)c2)cn2c(-c3ccc(S(C)(=O)=O)cc3)cnc12	2.0	.	0.6	15.1	-0.3	15.1
COc1ccc(C(=O)COC(=O)C2CCCN2C(=O)C23CC4CC(CC(C4)C2)C3)cc1 (centres undefined)	-0.6	0.9	0.1	1.6	0.1	1.6
CC(=O)c1nn(-c2cccc(Br)c2)cc1C(=O)c1ccccc1	9.4*	2.7	-0.8	4.2	-0.3	1.3
COc1cc2ccccc2cc1C(=O)Nc1sc2c(c1C(N)=O)CCN(C(C)C)C2	2.1	10.4	-0.5	54.2*	-0.3	12.0
O=C(CSc1nnc(COc2ccc(Cl)cc2Cl)o1)Nc1ccccn1	8.9*	-0.2	0.5	-16.7	-0.3	5.8
O=C(NCCN1CCN(c2ccccc2)CC1)c1ccc2c(c1)[nH]c(=S)n1c3ccccc3nc21	8.9*	-1.5	-0.7	27.4	-0.2	8.3
COC(=O)[C@]12CCCCC=C1N(Cc1ccco1)C(=O)[C@H](CC(=O)NCCc1ccccc1OC)C2	.	.	-1.4	.	0.0	.
SMILES	MC4R ag barr	NTR1 agonist	TbMetRS inhib	TAG inh	aDG glyco up	MC4R antag cAMP
O=C(COc1ccc(CNC[C@H]2O[C@@H](n3ccc(=O)[nH]c3=O)[C@H](O)[C@@H]2O)cc1)Nc1nccs1	.	.	0.2	.	0.1	.
CCC[C@@H](CN1CCC[C@H]1CN1C(N)=NC[C@@H]1Cc1ccccc1)N1C[C@@H]([C@H](C)CC)N(CCCC2CCCC2)C1=N	3.1	5.4	-0.3	24.5	0.7	39.2*
CCCCCCc1nc2nc(Cl)c(Cl)nc2[nH]1	-0.4	.	-0.1	-15.9	0.5	-3.3
CC1CCN(C(=O)CCC(=O)Nc2ccc([N+](=O)[O-])cc2)CC1	-0.4	.	0.0	8.3	-0.3	-7.5
CCOP(=O)(OCC)C(NC(=O)Nc1cccc(Cl)c1)C(N)=O (centres undefined)	-2.4	-1.6	-0.9	.	-0.1	-4.5
Cc1nn(CCO)c2nc(-c3cccs3)cc(C(F)(F)F)c12	8.5*	5.3	-1.5	.	-0.3	-5.7
N#CCCN1CCCc2cc(N=Nc3ccc(C(F)(F)F)cc3)ccc21	-3.1	0.1	0.5	57.3*	-0.4	22.8
C/C(CCc1oc2c(Br)cc(Br)cc2c1-c1ccc(C)o1)=N\O	-0.1	7.3	14.8*	.	0.2	6.5
C=CCn1c(SCC(=O)Nc2nccs2)nnc1-c1cc2cccc(OC)c2o1	9.3*	1.3	-1.0	.	0.5	1.0
CCOc1cc(-c2nc(-c3ccccc3)c(-c3cc([N+](=O)[O-])ccc3C)[nH]2)ccc1O	3.7	7.8	0.5	.	0.8	10.9
Cc1ccc(C)c(NC(=S)N2CCN(c3cccc(C(F)(F)F)c3)CC2)c1	9.1*	1.4	-0.3	.	0.3	8.5
O=C(NCc1ccco1)c1[nH]c(C(F)(F)F)nc1-c1ccccc1	.	.	-0.3	.	-0.1	.
O=S1(=O)CC(N2CCCC2)CN1Cc1cn(Cc2cccc(C(F)(F)F)c2)nn1 (centres undefined)	.	.	-0.1	.	0.0	.
COc1ccc(C(=O)c2c(C(F)(F)F)oc3c2C(=O)c2ccccc2C3=O)cc1OC	0.3	3.3	-0.9	134.5	5.7*	-5.8
CCOC(=O)/C(=C\c1cccnc1)C(=O)c1cc(C(C)=O)c(Nc2ccccc2)s1	-3.7	1.0	-0.4	80.1*	-1.2	-17.2
CCCNC(=O)C1(C)CCN(C(=O)c2c(F)ccc(C)c2F)C1 (centres undefined)	-2.0	.	-0.1	6.9	0.0	-1.0
CC(C)N=c1cc2n(-c3ccc(Cl)cc3)c3ccccc3nc-2cc1Nc1ccc(Cl)cc1	-2.2	3.9	-1.2	137.1*	-0.7	5.0
Cc1ccc(-c2cc(C(=O)Nc3ccncc3)c3ccccc3n2)cc1	8.9*	1.3	-0.2	1.6	0.7	6.2
CCOC(=O)CCc1c(C)c2ccc(OCc3ccc([N+](=O)[O-])cc3)cc2oc1=O	13.1*	0.2	0.3	4.0	0.4	11.0
